Usually pIC50 stands for the IC50 on a negative log10 scale, so that one unit is a factor of ten. The microsomal CLint is the rate of metabolic loss divided by the concentration. Low readings indicate greater metabolic stability, high ones faster metabolism. The AUC is the area under the concentration-time curve, a measure of exposure. Lower therefore signals low exposure. As a reminder, the pEC50 is −log10 of the EC50, conventionally taken in molar units. Usually bioavailability stands for dose-corrected exposure relative to a reference, in per cent. A low value points to little systemic uptake. For orientation: half-life means how long it takes for the measured level to halve. A lower half-life goes with fast loss.

pEC50, pIC50: −log10 of the molar value.

We go through one compound from ChEMBL document CHEMBL1153250, “Discovery and SAR of novel, potent and selective hexahydrobenzonaphthyridinone inhibitors of poly(ADP-ribose)polymerase-1 (PARP-1)” (Bioorg Med Chem Lett, 2010).

The nature of series [1]: Inhibition of Cytochrome P450 at 10 uM. The series is classed as ADME.
Series [2] concerns the target T1, Poly [ADP-ribose] polymerase 1 (Homo sapiens, UniProt P09874). The experiment in a line: Inhibition of human PARP1 by scintillation proximity assay.
The next series deals with Rattus norvegicus. Kind of series: Volume of distribution in rat at 3 mg/kg, iv and po. It is filed as ADME, organism-based. Set-up: dose 3 mg/kg, route oral. The following applies: in vivo. In short, it runs like this:
(§1)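 Rats received the compound both intravenously and orally, each at 3 mg/kg. Reported PK parameters are half-life (h), volume of distribution (L/kg), clearance (ml/min/kg), oral bioavailability (%F) and oral AUC (μM h).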

For series [3], the target named is T2, Protein mono-ADP-ribosyltransferase PARP3 (Homo sapiens, UniProt Q9Y6F1).
T2 sequence (Q9Y6F1 whole entry): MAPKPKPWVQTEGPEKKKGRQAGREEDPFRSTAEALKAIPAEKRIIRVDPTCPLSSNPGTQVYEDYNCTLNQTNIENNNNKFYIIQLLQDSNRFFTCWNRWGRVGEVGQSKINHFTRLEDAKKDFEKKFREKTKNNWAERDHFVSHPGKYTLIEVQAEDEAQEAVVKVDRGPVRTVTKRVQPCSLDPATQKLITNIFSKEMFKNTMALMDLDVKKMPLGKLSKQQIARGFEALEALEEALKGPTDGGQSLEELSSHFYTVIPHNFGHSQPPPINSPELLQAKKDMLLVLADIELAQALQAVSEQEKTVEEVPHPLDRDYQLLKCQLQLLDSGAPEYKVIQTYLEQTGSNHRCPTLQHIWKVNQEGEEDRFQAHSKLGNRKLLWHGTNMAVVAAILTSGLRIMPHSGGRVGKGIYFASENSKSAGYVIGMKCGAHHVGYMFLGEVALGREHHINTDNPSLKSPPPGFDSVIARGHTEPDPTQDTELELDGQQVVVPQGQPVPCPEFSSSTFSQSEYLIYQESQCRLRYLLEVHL
Kind of series: Inhibition of PARP3.

Series [4] addresses Poly [ADP-ribose] polymerase 2 (Homo sapiens, UniProt Q9UGN5). The experiment in a line: Inhibition of PARP2.
A short description of series [5]: Intrinsic clearance in rat liver microsomes. The series is classed as ADME, Microsome.
Series [6] has as its target Protein mono-ADP-ribosyltransferase PARP4 (Homo sapiens, UniProt Q9UKK3). Kind of series: Inhibition of VPARP.
Series [7] in a line: AUC in rat at 3 mg/kg, po. The series is classed as ADME, organism-based. On the set-up: dose 3 mg/kg, route oral. The following applies: plasma. In outline:
as §1

The target of series [8] is T1, Poly [ADP-ribose] polymerase 1. The experiment in a line: Inhibition of PARP1 in human HeLa cells assessed as inhibition of hydrogen peroxide-induced poly(ADP-ribosyl)ation. The series is classed as cell-based.
The target of series [9] is Voltage-gated inwardly rectifying potassium channel KCNH2 (Homo sapiens, UniProt Q12809). Kind of series: Binding affinity to potassium channel IKr at 10 uM.
Voltage-gated inwardly rectifying potassium channel KCNH2, sequence (Q12809 whole entry): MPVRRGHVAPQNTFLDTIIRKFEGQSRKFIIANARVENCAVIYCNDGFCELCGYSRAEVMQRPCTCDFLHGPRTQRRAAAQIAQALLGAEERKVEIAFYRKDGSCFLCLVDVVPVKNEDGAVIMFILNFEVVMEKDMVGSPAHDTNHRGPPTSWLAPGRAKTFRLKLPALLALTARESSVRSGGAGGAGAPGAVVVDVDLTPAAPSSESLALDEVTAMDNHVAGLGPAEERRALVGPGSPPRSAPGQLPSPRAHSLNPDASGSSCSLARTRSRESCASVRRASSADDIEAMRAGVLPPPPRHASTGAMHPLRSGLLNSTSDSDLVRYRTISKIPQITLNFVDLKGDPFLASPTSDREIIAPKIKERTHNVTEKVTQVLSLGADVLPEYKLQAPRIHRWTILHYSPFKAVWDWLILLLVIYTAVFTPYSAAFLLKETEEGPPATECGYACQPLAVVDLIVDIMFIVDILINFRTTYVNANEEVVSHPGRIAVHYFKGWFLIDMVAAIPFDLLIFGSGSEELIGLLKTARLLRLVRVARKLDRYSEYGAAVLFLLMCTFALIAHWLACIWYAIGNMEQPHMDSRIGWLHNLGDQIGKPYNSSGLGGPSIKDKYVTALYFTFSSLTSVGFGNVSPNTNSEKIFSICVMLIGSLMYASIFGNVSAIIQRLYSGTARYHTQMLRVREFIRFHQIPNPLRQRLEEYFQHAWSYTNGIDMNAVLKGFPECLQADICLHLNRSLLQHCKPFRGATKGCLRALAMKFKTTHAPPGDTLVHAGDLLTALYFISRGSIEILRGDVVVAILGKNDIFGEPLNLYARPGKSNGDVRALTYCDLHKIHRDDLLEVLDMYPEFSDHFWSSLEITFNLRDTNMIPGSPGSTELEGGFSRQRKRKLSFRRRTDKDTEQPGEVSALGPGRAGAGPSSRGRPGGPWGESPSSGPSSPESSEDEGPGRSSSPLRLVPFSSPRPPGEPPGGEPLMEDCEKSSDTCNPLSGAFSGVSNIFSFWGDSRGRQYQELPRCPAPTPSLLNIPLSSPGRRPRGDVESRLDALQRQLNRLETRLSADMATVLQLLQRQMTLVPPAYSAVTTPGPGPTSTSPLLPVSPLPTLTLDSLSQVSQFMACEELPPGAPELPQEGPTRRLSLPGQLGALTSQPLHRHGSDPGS
Series [10] in a line: Oral bioavailability in rat at 3 mg/kg. It is filed as ADME, organism-based. The following applies: in vivo. In outline:
as §1

Series [11] has as its target T3, Poly [ADP-ribose] polymerase tankyrase-1 (Homo sapiens, UniProt O95271).
T3 sequence (O95271 whole entry): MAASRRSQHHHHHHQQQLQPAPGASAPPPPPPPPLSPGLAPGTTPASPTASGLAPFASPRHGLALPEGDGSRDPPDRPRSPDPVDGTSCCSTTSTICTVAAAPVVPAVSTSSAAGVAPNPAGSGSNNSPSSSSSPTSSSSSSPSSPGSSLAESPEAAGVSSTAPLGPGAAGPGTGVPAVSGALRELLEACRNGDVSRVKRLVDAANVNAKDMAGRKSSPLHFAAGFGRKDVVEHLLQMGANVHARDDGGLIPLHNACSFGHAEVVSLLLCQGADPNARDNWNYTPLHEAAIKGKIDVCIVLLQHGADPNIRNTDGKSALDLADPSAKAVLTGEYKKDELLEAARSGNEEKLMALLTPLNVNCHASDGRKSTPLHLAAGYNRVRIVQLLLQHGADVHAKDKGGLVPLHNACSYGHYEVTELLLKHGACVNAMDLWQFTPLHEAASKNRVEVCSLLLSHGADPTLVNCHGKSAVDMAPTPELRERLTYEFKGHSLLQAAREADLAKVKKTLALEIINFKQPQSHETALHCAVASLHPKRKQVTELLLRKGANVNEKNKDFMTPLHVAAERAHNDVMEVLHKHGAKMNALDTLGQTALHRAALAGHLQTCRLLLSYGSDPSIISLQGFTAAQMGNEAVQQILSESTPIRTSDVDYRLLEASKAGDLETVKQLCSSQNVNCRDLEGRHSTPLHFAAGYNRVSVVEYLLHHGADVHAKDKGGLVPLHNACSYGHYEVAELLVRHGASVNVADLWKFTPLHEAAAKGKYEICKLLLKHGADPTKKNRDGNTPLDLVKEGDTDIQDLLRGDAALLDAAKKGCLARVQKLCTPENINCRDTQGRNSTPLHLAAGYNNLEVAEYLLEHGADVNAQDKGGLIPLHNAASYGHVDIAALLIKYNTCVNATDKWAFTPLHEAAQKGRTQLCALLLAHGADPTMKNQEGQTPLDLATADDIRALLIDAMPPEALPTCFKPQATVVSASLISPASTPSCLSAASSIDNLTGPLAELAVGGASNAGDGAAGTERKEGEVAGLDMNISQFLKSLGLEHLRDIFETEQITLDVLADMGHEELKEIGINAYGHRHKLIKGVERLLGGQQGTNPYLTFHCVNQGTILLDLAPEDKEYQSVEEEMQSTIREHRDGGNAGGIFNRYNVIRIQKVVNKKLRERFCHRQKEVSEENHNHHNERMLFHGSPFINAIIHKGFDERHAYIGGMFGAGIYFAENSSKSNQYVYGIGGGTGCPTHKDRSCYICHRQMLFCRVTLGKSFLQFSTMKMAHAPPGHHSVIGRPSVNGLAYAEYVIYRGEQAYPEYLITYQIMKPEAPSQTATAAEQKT
Kind of series: Inhibition of Tankyrase 1.

Series [12] can be described thus: Half life in rat at 3 mg/kg, iv and po. The following applies: in vivo. Set-up: dose 3 mg/kg, route oral. The series is classed as ADME, organism-based. In outline: as §1

T1 sequence (P09874 whole entry): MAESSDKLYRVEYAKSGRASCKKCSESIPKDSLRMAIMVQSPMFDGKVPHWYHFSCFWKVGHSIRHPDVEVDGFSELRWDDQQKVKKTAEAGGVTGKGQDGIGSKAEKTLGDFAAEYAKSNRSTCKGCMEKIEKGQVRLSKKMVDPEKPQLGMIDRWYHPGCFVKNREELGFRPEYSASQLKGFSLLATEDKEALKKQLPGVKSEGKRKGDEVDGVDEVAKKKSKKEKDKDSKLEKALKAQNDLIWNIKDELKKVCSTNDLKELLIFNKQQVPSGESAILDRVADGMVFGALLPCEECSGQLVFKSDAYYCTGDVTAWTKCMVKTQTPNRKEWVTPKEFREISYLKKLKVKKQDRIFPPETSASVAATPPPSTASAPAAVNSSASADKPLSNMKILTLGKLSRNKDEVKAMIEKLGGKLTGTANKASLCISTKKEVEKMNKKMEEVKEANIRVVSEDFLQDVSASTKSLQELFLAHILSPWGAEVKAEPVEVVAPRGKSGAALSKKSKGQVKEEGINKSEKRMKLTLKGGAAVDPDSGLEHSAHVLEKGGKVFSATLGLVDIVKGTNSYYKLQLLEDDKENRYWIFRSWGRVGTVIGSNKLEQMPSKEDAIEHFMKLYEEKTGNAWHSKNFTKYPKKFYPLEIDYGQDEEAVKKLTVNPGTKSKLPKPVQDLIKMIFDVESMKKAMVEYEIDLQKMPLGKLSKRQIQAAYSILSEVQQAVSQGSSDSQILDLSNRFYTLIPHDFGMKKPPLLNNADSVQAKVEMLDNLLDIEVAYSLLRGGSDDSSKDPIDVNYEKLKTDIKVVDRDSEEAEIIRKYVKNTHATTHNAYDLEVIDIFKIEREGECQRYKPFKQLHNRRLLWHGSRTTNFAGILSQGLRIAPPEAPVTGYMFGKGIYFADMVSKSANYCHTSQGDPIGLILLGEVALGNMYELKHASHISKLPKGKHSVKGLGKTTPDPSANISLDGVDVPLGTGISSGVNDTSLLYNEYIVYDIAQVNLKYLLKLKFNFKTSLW
Protein mono-ADP-ribosyltransferase PARP4, sequence (Q9UKK3 whole entry): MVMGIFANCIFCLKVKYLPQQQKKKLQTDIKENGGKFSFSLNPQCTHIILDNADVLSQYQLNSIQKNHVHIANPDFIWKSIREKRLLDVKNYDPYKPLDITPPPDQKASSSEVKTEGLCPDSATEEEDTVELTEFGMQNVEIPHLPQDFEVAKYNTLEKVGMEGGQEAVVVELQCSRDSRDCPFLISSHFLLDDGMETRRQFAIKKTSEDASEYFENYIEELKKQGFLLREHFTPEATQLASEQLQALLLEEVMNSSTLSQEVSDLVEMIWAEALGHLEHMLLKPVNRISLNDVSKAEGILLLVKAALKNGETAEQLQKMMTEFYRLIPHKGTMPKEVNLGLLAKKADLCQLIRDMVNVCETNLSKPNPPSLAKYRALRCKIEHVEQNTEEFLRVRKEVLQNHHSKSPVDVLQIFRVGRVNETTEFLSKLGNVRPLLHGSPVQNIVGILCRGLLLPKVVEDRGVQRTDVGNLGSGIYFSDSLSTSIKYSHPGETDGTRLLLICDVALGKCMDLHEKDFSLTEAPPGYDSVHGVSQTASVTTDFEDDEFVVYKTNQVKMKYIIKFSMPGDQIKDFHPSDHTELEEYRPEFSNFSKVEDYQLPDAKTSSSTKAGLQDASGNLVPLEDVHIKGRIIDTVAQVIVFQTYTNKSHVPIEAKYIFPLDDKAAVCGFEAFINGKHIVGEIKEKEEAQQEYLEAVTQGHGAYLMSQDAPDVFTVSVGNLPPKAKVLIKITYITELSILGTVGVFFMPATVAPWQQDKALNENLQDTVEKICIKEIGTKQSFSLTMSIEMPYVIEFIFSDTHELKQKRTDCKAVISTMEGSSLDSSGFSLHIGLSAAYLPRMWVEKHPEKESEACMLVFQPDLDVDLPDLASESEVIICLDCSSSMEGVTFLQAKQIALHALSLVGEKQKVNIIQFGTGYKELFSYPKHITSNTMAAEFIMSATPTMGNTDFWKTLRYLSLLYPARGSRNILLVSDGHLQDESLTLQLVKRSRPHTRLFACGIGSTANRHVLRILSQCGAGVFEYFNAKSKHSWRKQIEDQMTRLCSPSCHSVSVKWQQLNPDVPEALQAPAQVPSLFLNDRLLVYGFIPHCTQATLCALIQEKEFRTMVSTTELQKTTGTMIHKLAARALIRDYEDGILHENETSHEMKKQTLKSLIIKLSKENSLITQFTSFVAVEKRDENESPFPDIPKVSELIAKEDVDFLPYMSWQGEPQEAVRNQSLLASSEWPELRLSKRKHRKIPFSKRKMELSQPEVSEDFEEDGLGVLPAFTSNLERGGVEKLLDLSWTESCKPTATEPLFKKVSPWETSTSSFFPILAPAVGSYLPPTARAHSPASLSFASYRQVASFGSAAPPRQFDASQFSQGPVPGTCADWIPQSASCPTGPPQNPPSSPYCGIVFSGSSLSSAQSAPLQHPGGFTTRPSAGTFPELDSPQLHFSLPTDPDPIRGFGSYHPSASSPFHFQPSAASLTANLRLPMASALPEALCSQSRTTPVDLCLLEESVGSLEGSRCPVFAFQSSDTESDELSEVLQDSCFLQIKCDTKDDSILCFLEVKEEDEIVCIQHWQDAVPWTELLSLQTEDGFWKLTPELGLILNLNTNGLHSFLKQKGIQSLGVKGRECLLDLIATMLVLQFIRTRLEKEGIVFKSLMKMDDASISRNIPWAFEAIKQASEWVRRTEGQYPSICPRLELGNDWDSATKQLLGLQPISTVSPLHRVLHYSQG
Poly [ADP-ribose] polymerase 2, sequence (Q9UGN5 whole entry): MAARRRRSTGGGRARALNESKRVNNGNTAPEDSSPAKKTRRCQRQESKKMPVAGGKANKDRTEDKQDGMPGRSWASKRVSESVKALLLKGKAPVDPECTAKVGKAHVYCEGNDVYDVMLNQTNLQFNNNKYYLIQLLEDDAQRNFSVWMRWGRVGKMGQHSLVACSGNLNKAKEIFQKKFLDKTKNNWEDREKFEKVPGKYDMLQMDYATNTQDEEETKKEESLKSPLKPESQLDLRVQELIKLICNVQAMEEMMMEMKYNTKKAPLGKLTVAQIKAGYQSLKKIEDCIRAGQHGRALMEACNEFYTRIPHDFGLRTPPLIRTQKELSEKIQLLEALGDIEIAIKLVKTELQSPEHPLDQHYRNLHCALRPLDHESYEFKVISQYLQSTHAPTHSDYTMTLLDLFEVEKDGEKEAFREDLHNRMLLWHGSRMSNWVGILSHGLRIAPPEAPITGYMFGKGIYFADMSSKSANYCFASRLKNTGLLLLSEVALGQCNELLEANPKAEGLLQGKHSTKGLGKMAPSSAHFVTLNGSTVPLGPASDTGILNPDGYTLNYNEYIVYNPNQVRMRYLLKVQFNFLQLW

`O=C1NCC2c3c(cccc31)CCN2C(=O)Cc1cccnc1` (stereo not drawn): the Activity entry in series [1] and in series [9] was “Not Active” in each case. For the same compound, the pIC50 in series [2] was 9.00; in [3], 7.30; in series [4], 9.00; in series [6], 6.36; in [11], 5.46. In addition, the Vd with Rattus norvegicus came out at 3 L/kg. In addition, in series [5], the microsomal CLint was determined as 3 µL/min/mg. The compound further had an AUC in series [7] of 2.3 µM·h. Further, the negative logarithm of the EC50 (pEC50) in series [8] is 6.44. Also, in series [10], the bioavailability is 51%. Further, the half-life in [12] was 102 min.
